ChEMBL document CHEMBL1134871, “N-aryl-prolyl-dipeptides as potent antagonists of VLA-4” (Bioorg Med Chem Lett, 2002)

Assays:
Integrin alpha-4/beta-1 = Integrin alpha-4/beta-1 (Homo sapiens, UniProt P05556+P13612); assay: Inhibition of [125I]VCAM-Ig binding to human integrin alpha4-beta1 (VLA-4) of Jurkat cells; assay type: cell-based
Procedure, shortened: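 Filtered, washed, and bound radiolabel counted by scintillation. DMSO wells set 0% inhibition; cell-free wells set 100%. IC50 from ten-point titration by four-parameter fit, run in duplicate.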

Integrin alpha-4/beta-7 = target: T1, Integrin alpha-4/beta-7 (Homo sapiens, UniProt P13612+P26010); assay: Inhibition of [125I]MAdCAM-Ig binding to human integrin alpha4-beta7 of RPMI-8866 cells; assay type: cell-based
T1 sequence (P13612 whole entry): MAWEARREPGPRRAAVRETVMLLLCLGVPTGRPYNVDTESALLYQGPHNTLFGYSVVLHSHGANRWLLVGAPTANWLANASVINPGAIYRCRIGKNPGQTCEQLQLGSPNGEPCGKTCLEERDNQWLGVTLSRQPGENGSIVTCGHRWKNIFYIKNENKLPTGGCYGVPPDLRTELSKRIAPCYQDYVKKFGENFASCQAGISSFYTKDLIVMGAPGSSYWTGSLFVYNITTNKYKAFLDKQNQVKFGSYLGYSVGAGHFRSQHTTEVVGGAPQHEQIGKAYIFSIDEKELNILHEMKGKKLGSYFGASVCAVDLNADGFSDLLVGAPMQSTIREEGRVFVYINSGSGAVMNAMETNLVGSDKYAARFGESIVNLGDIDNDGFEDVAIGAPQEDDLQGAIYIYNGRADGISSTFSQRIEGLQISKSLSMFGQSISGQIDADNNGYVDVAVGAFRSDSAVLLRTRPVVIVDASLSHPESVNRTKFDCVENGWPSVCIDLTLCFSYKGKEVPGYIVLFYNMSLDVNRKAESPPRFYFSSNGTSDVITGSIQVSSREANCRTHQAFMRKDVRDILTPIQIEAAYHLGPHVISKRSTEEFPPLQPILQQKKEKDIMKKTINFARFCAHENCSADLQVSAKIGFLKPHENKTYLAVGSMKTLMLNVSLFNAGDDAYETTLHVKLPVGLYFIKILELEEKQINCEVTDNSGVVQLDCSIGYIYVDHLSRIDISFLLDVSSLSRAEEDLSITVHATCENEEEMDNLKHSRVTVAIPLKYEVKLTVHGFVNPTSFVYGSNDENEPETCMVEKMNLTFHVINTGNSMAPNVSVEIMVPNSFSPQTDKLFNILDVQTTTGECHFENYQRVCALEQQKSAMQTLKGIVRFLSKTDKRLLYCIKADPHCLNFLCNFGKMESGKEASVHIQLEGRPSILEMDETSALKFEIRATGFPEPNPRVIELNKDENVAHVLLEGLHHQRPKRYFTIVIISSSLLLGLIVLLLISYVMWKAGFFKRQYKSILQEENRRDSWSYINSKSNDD
T1 sequence (P26010 whole entry): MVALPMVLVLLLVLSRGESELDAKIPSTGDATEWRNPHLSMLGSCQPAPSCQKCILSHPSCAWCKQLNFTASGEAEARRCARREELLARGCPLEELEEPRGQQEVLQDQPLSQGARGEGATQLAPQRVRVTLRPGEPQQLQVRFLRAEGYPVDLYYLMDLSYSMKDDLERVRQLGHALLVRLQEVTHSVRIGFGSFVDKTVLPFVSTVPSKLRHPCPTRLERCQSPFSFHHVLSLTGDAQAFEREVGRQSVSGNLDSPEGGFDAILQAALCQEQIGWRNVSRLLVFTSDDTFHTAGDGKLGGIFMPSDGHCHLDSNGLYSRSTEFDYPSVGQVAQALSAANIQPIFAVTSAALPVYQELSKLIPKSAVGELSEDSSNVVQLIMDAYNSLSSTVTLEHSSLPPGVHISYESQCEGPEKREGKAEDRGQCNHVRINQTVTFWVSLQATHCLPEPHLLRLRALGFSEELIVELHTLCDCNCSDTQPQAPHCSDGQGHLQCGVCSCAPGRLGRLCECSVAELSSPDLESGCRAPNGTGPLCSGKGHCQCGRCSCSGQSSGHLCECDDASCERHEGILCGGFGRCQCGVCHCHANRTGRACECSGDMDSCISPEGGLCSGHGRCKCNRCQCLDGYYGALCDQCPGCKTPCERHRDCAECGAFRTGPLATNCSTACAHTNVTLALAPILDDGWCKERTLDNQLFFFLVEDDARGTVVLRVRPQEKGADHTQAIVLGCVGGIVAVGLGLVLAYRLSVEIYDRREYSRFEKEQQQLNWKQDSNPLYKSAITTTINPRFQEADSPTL

[1] = Plasma clearance rate in Sprague-Dawley rats; assay type: ADME, organism-based; conditions: rat, read-out: Clp
Procedure, shortened: (§1)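 Sprague–Dawley rats given 1 mg/kg iv and 2 mg/kg po. Plasma half-life taken over 0–8 h.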

[2] = Plasma half-life was determined in Sprague-Dawley rats after 0-8 hr of administration; assay type: ADME, organism-based; conditions: rat; procedure, shortened: as §1
[3] = Oral bioavailability in rat (Sprague-Dawley) (dose 1 mg/kg i.v.); assay type: ADME, organism-based; conditions: in vivo, 2 mg/kg; procedure, shortened: as §1

Sequence of Integrin alpha-4/beta-1 (P05556 whole entry, one chain of several): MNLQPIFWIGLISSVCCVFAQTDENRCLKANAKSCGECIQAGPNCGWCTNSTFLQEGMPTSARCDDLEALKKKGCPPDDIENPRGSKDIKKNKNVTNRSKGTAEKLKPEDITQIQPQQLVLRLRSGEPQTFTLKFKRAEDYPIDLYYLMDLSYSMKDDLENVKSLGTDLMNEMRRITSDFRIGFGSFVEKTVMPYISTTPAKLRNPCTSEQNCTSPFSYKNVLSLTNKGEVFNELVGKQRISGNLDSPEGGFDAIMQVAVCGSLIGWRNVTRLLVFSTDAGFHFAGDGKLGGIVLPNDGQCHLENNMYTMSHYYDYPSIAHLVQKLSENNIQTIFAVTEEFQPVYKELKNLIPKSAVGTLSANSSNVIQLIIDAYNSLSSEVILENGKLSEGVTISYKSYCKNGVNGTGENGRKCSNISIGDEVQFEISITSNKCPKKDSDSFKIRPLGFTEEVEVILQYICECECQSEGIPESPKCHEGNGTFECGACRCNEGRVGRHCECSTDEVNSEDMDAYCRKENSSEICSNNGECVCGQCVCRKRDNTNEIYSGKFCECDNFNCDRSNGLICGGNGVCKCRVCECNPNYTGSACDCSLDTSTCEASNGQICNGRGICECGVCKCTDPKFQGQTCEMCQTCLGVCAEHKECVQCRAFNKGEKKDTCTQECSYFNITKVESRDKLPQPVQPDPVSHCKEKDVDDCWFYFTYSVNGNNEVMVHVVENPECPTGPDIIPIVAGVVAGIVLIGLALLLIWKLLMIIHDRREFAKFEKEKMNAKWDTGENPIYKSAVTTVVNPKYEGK

| Structure (SMILES) | IC50 (Integrin alpha-4/beta-1) [nM] | IC50 (Integrin alpha-4/beta-7) [nM] | clearance [1] [mL/min/kg] | half-life [2] [min] | bioavailability [3] [%] |
| --- | --- | --- | --- | --- | --- |
| COc1cccc(N2CCC[C@H]2C(=O)N[C@@H](Cc2ccc(-c3c(OC)cccc3OC)cc2)C(=O)O)c1 | 0.41 | 5.8 | 64 | 42 | 3 |
| COc1cccc(OC)c1-c1ccc(C[C@H](NC(=O)[C@@H]2CCCN2c2ccc([N+](=O)[O-])cc2)C(=O)O)cc1 | 1.1 | 17.1 | > 100 | 84 | < 1 |
| COc1cccc(OC)c1-c1ccc(C[C@H](NC(=O)[C@@H]2CCCN2c2cccnc2)C(=O)O)cc1 | 0.34 | 5.5 | 43 | 12 | < 1 |
| COc1cccc(OC)c1-c1ccc(C[C@H](NC(=O)[C@@H]2CCCN2c2cncnc2)C(=O)O)cc1 | 0.73 | 18.8 |  |  |  |
| COc1cccc(OC)c1-c1ccc(C[C@H](NC(=O)[C@@H]2CCCN2c2cncc3ccccc23)C(=O)O)cc1 | 1.1 | 45 |  |  |  |
| COc1cccc(OC)c1-c1ccc(C[C@H](NC(=O)[C@@H]2CCCN2c2cc([N+](=O)[O-])cc([N+](=O)[O-])n2)C(=O)O)cc1 | 0.38 | 17 |  |  |  |
| COc1cccc(OC)c1-c1ccc(C[C@H](NC(=O)[C@@H]2CCCN2c2ccccn2)C(=O)O)cc1 | 1.9 | 18 | 29 | 18 | 2 |
| COc1cccc(OC)c1-c1ccc(CC(NC(=O)C2CCCN2S(=O)(=O)c2ccccc2)C(=O)O)cc1 (stereo unspecified) | 0.05 | 2.5 | 127 | 36 | 2 |
| COc1cccc(OC)c1-c1ccc(C[C@H](NC(=O)[C@@H]2CCCN2c2ccccc2)C(=O)O)cc1 | 0.61 | 21 | 78 | 36 | 14 |
| COc1cccc(OC)c1-c1ccc(C[C@H](NC(=O)[C@@H]2CCCN2c2ccccc2C#N)C(=O)O)cc1 | 0.37 | 3.5 | 69 | 18 | < 1 |
| COc1cccc(OC)c1-c1ccc(C[C@H](NC(=O)[C@@H]2CCCN2c2cnccn2)C(=O)O)cc1 | 0.17 | 8.9 |  |  |  |
| COc1cccc(OC)c1-c1ccc(CC(NC(=O)C2(c3ccccc3)CCCC2)C(=O)O)cc1 (stereo unspecified) | 3.2 | 110 | 22 |  | 55 |
| COc1cccc(OC)c1-c1ccc(CC(NC(=O)C2(S(=O)(=O)c3ccccc3)CCCC2)C(=O)O)cc1 (stereo unspecified) | 0.11 | 5 | 122 |  | 22 |
